Each structure is given as a SMILES string.

The subject of data set [1] is pooled human liver microsomes. In words: EFV analogue metabolism by pooled human liver microsomes. The class given is in vitro ADME. To be noted: 2 mg/mL HLM, 10 μM analogue, NADPH regenerating system, 60 min, uHPLC-MS/MS. The essentials:
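Pooled human liver microsomes were incubated with test compound and an NADPH regenerating system. Oxidative products (monooxygenated or N-dealkylated) were profiled by uHPLC–MS/MS and assigned by m/z, retention time and fragment ions.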

The target of data set [2] is T1, CYP2B6 (Homo sapiens, UniProt P20813).
T1 sequence (P20813 1-491): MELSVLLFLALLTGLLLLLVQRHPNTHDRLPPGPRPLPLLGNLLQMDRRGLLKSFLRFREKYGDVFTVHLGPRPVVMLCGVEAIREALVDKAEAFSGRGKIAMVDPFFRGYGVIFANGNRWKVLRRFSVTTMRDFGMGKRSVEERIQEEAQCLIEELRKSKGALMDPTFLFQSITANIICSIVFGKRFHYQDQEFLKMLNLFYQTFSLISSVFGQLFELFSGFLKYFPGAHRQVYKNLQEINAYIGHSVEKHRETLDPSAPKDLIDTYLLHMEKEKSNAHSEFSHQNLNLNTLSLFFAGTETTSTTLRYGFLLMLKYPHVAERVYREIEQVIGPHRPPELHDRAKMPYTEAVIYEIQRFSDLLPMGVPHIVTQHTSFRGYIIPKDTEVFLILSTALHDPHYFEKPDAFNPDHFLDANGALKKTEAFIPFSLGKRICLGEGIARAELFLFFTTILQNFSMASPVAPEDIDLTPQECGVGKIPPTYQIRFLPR
In words: Substrate depletion kinetics with CYP2B6. The class given is in vitro ADME. The essentials:
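cDNA-expressed CYP2B6 (insect microsomes, 10 nM) was incubated with substrate at 37 °C in 100 mM potassium phosphate. After NADPH regenerating system was added, aliquots at 0, 2, 5, 10, 20 and 30 min were quenched in equal-volume acetonitrile with fluorinated internal standard. Depletion was measured by uHPLC–MS/MS, giving Km, kdep max and Vmax. Mean ± SD, three replicate experiments in duplicate.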

For data set [3], the target named is T1, CYP2B6. In words: Inhibition of CYP2B6 bupropion hydroxylase activity. Particulars: 10 μM compound, 40 μM bupropion, CYP2B6 50 nM, 10 min, 37 °C. The class given is biochemical. The essentials:
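Enzyme was cDNA-expressed CYP2B6 in insect microsomes, incubated with bupropion and test compound in 100 mM potassium phosphate buffer. Hydroxybupropion was quantified by uHPLC–MS/MS and expressed as a percentage of a vehicle control (no test compound). Mean ± SD of three replicate experiments run in duplicate; significance was tested against vehicle.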

Regarding `O=C1Nc2ccc(Cl)cc2[C@@](/C=C/C2CC2)(C(F)(F)F)O1` [analogue 3, (E)-Dihydroefavirenz], the “Metabolites detected from incubation with human liver microsomes” value (from here on “Metabolites detected from incubation”) in data set [1] is given as “Monooxygenated metabolites”. Moreover, at CYP2B6 [2] (relative to EFV), the “fold decrease in Km between EFV and analogue” value amounted to 2 fold. `FC(F)(F)[C@@]1(C#CC2CC2)OCNc2ccc(Cl)cc21` [analogue 8, (4S)-6-Chloro-4-(2-cyclopropylethynyl)-1,4-dihydro-4-(trifluoromethyl)-2H-3,1-benzoxazine]: the “Metabolites detected from incubation” value in data set [1] is “Monooxygenated metabolites”. On to `O=C1Nc2ccc(Cl)cc2[C@@](C#CC2CC2)(C(F)(F)F)O1` [EFV, efavirenz, reference compound], for which, at CYP2B6 [3], the “decrease in hydroxybupropion formation compared to vehicle control” value was 93%. Turning to `CCCC#CC1(C(F)(F)F)OC(=O)Nc2ccc(Cl)cc21` (racemic) [analogue 4, rac 6-Chloro-1,4-dihydro-4-(1-pentynyl)-4-(trifluoromethyl)-2H-3,1-benzoxazin-2-one], the “Metabolites detected from incubation” value in data set [1] is “Monooxygenated metabolites”. Also, on CYP2B6 [2], the “fold increase in Km relative to EFV” value came out at 2 fold. As for `COc1ccc(C(=O)Nc2ccc(Cl)cc2C(O)(C#CC2CC2)C(F)(F)F)cc1` (racemic) [analogue 7, rac N-[4-Chloro-2-[3-cyclopropyl-1-hydroxy-1-(trifluoromethyl)-2-propynyl]phenyl]-4-methoxybenzamide], in data set [1], the “Metabolites detected from incubation” value was “No metabolites”. Besides, the “inhibition of CYP2B6 hydroxybupropion formation (in words)” value against CYP2B6 [3] is given as “unable to inhibit hydroxybupropion formation”.

The record behind these values is paper PMC4191608 (ACS Medicinal Chemistry Letters, 2014).
